Active and inactive are the calls of the source. The calls are words filed in the database; no cut-off is given here.
Columns and labels:
[1] = Cell cycle arrest in human RD cells assessed as S phase accumulation at 1 uM after 24 hrs by propidium iodide staining based flow cytometry (reference value: 14.4 +/- 0.92%); assay type: functional
[2] = Cell cycle arrest in human T98G cells assessed as G1 phase accumulation at 1 uM after 24 hrs by propidium iodide staining based flow cytometry (reference value: 86.1 +/- 1.29%); assay type: functional
[3] = Antiproliferative activity against human IBR3-G SV40 cells after 72 hrs by XTT assay; assay type: functional, cell-based; details: IBR3-G SV40, 72 h
Outline: (§1)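 Cells plated at 1500–2000 per well by doubling time, treated after 24 h with a concentration series in six triplicate wells, and incubated 72 h without a medium change. XTT reagent was then added for 4 h at 37 °C and absorbance read at 490 nm. IC50 is the concentration halving absorbance versus untreated cells. Experiments run in triplicate.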

[4] = Cell cycle arrest in human NB-1 cells assessed as G1 phase accumulation at 1 uM after 72 hrs by propidium iodide staining based flow cytometry (reference value: 81.7%); details: nb1, 72 h
[5] = Cell cycle arrest in human SH-SY5Y cells assessed as subG1 phase accumulation at 1 uM after 24 hrs by propidium iodide staining based flow cytometry relative to DMSO control; assay type: functional
[6] = Cell cycle arrest in human NB-1 cells assessed as G1 phase accumulation at 1 uM after 48 hrs by propidium iodide staining based flow cytometry (reference value: 85.9%); details: nb1, 48 h
[7] = Cell cycle arrest in human NB-1 cells assessed as G2/M phase accumulation at 1 uM after 48 hrs by propidium iodide staining based flow cytometry (reference value: 12.4%); details: nb1, 48 h
[8] = Cell cycle arrest in human SH-SY5Y cells assessed as G1 phase accumulation at 1 uM after 24 hrs by propidium iodide staining based flow cytometry (reference value: 59.6 +/- 1.94%); assay type: functional
[9] = Antiproliferative activity against human NCI-H1299 cells after 72 hrs by XTT assay; assay type: functional, cell-based; details: NCI-H1299, 72 h; outline: as §1
[10] = Cell cycle arrest in human SH-SY5Y cells assessed as S phase accumulation at 1 uM after 24 hrs by propidium iodide staining based flow cytometry (reference value: 14.3 +/- 1.52%); assay type: functional
[11] = test system: A549; assay: Induction of apoptosis in human A549 cells assessed as late apoptotic cells at 5 uM after 72 hrs by Annexin-V FITC/propidium iodide staining based flow cytometry (reference value: 5.2%); assay type: functional
[12] = Cytotoxicity against human HeLa cells assessed as inhibition of colony formation at 0.03 uM after 2 weeks by crystal violet staining based assay relative to control; assay type: functional; details: 336 h
Outline: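 HeLa seeded at 100-200 cells/well in six-well plates and treated with 0.3 or 0.03 μM compound (DMSO control). Medium with compound changed every 3 days for about two weeks, until control colonies were visible. Colonies fixed and stained with 6.0% glutaraldehyde/0.5% crystal violet for 30 min, then counted against control. Done in triplicate.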

[13] = Cell cycle arrest in human Kelly cells assessed as subG1 phase accumulation at 1 uM after 24 hrs by propidium iodide staining based flow cytometry relative to DMSO control; assay type: functional
[14] = Induction of apoptosis in human NB1 hTERT cells assessed as late apoptotic cells at 5 uM after 72 hrs by Annexin-V FITC/propidium iodide staining based flow cytometry (reference value: 4.6%); assay type: functional
[15] = test system: HeLa; assay: Induction of apoptosis in human HeLa cells assessed as late apoptotic cells at 5 uM after 48 hrs by Annexin-V FITC/propidium iodide staining based flow cytometry (reference value: 4.9%); assay type: functional
[16] = Cell cycle arrest in human NB1 hTERT cells assessed as G2/M phase accumulation at 1 uM after 72 hrs by propidium iodide staining based flow cytometry (reference value: 23.9%); assay type: functional
[17] = test system: MCF7; assay: Antiproliferative activity against human MCF7 cells at 2 uM after 72 hrs by XTT assay; assay type: functional, cell-based
[18] = Cell cycle arrest in human NCI-H1299 cells assessed as G2/M phase accumulation at 1 uM after 48 hrs by propidium iodide staining based flow cytometry (reference value: 11.8%); assay type: functional
[19] = Cell cycle arrest in human SK-N-AS cells assessed as S phase accumulation at 1 uM after 24 hrs by propidium iodide staining based flow cytometry (reference value: 21.3 +/- 1.14%); assay type: functional
[20] = Induction of apoptosis in human NB-1 cells assessed as necrotic cells at 5 uM after 72 hrs by Annexin-V FITC/propidium iodide staining based flow cytometry (reference value: 0.2%); assay type: cell-based; details: nb1, 72 h
[21] = Antiproliferative activity against human SK-N-AS cells after 72 hrs by XTT assay; assay type: functional, cell-based; outline: as §1
[22] = Cell cycle arrest in human PC3 cells assessed as G1 phase accumulation at 1 uM after 24 hrs by propidium iodide staining based flow cytometry (reference value: 67 +/- 1.47%); assay type: functional; details: PC-3
[23] = Antiproliferative activity against human HeLa cells after 72 hrs by XTT assay; assay type: functional, cell-based; outline: as §1
[24] = test system: SH-SY5Y; assay: Disruption of beta-tubulin network in human SH-SY5Y cells assessed as shorter microtubule bundles around nuclei at 1 uM after 24 hrs by DAPI staining based immunofluorescence microscopic analysis; assay type: cell-based
Outline: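 Cells seeded on glass coverslips (1 x 10^5/well), treated 24 h, fixed in 4% paraformaldehyde 15 min, permeabilized with 0.5% Triton X-100, blocked in 5% BSA/PBS, stained overnight at 4 °C with anti-β-tubulin (1:200) then fluorescent secondary antibody; nuclei counterstained with DAPI; microtubule organization and nuclear morphology examined by fluorescence microscopy.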

[25] = Cell cycle arrest in human Kelly cells assessed as G2/M phase accumulation at 1 uM after 24 hrs by propidium iodide staining based flow cytometry (reference value: 18 +/- 1.28%); assay type: functional
[26] = Cell cycle arrest in human A549 cells assessed as S phase accumulation at 1 uM after 24 hrs by propidium iodide staining based flow cytometry (reference value: 7.6 +/- 0.63%); assay type: functional
[27] = Induction of apoptosis in human NB-1 cells assessed as late apoptotic cells at 5 uM after 72 hrs by Annexin-V FITC/propidium iodide staining based flow cytometry (reference value: 3.3%); assay type: cell-based; details: nb1, 72 h
[28] = test system: A549; assay: Induction of apoptosis in human A549 cells assessed as live cells at 5 uM after 72 hrs by Annexin-V FITC/propidium iodide staining based flow cytometry (reference value: 91.9%); assay type: functional
[29] = Cell cycle arrest in human NB-1 cells assessed as S phase accumulation at 1 uM after 72 hrs by propidium iodide staining based flow cytometry (reference value: 2.5%); details: nb1, 72 h
[30] = Cell cycle arrest in human SK-N-AS cells assessed as subG1 phase accumulation at 1 uM after 24 hrs by propidium iodide staining based flow cytometry relative to DMSO control; assay type: functional
[31] = Cell cycle arrest in human NCI-H1299 cells assessed as G1 phase accumulation at 1 uM after 48 hrs by propidium iodide staining based flow cytometry (reference value: 81%); assay type: functional
[32] = Antiproliferative activity against human MCF7 cells after 72 hrs by XTT assay; assay type: functional, cell-based; details: MCF7, 72 h; outline: as §1

`Cc1[nH]c2c(c1-c1nnc(-c3ccccc3)o1)Cc1ccccc1-2` gave an Activity [1] of 10.6%, an Activity [2] of 11.1% and an IC50 [3] of 210 nM. It also gave an Activity [4] of 77.6%, an Activity [5] of 15.7% and an Activity [6] of 82.6%. The Activity [7] was 15%, the Activity [8] was 24.8% and the IC50 [9] was 120 nM. The Activity [10] was 15.6%, the Activity [11] was 41.7% and the inhibition at 0.03 µM [12] was no more than 50%. The Activity [13] was 13.4%, the Activity [14] was 13.2% and the Activity [15] was 85.1%. For the same compound, the Activity [16] was 20.8%, the Activity [17] was “Active” and the Activity [18] was 42.9%. The Activity [19] was 9.9%, the Activity [20] was 0.8% and the IC50 [21] was 190 nM. The Activity [22] was 23.3%, the IC50 [23] was 50 nM and the Activity [24] was “Active”. The Activity [25] was 42.9%, the Activity [26] was 9.5% and the Activity [27] was 8.3%. The Activity [28] was 42.7%, the Activity [29] was 4.3% and the Activity [30] was 6.3%. For the same compound, the Activity [31] was 34.3% and the IC50 [32] was 1700 nM.

From ChEMBL document CHEMBL3877293, “Synthesis and Antineoplastic Evaluation of Novel Unsymmetrical 1,3,4-Oxadiazoles” (J Med Chem, 2016)
